The values that follow come from the M2OR odorant receptor database.

Where a chain is given by its changes, count along the chain named.
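Further: active if original authors judged signal statistically different from baseline.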

One assay relates to T1, O13C8 A19D.
T1 sequence (whole entry): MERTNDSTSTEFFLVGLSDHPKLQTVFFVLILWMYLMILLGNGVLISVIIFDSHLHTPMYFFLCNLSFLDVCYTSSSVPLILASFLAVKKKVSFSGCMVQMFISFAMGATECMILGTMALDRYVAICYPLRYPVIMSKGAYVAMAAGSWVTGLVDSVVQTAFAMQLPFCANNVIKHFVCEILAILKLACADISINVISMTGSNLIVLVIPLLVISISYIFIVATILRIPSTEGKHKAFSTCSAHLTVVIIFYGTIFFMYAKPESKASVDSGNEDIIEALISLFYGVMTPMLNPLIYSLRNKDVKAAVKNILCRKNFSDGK
To be noted: stereoisomer not certain. In short, it runs like this:
(§1)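 Each receptor–molecule pair is labelled responsive or non-responsive (inactive) according to whether the original authors judged the measured signal statistically different from baseline. The data were taken from the main text and supplementary material of published papers and checked for typos and inconsistencies. Assay methods differed by source, with transient luciferase assays in mammalian cell lines being common.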
As for `CCCC(S)CCOC(C)=O` (centres undefined), the “odorant receptor agonist call” value is “inactive”.
As to `Cc1cnc(C)c(C)n1`, the “odorant receptor agonist call” value was “inactive”.
Same read-out and setting: with `CC1=C(O)C(=O)OC1C` (centres undefined) the entry was “inactive”; with `CCC1OC(=O)C(O)=C1C` (centres undefined), “inactive”.
On to `CC1=NC(C)C(C)S1` (centres undefined), for which the “odorant receptor agonist call” value is “inactive”.
Same read-out and setting: with `CCC1OC(C)=C(O)C1=O` (centres undefined) the entry was “inactive”; with `CCCCCCC=CCCC=O`, “inactive”; with `CC1=C(O)C(=O)C(C)O1` (centres undefined), “inactive”.

A further assay deals with T2, O13C9 H17L V19G L23H.
T2 sequence (whole entry): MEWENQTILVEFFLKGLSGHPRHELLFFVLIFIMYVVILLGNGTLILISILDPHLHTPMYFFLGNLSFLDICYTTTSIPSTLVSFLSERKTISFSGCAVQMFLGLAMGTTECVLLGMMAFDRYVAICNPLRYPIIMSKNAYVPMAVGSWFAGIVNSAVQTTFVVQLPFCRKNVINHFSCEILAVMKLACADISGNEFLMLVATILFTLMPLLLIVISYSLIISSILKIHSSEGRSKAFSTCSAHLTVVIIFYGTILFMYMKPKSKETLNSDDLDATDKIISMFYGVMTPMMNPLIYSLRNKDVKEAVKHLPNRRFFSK
Conditions: stereoisomer not certain. In short, it runs like this:
as §1
As to `CCCC(S)CCOC(C)=O` (centres undefined), the “odorant receptor agonist call” value was “inactive”.
The same measure, in the same setting: with `Cc1cnc(C)c(C)n1` the entry was “inactive”; with `CC1=C(O)C(=O)OC1C` (centres undefined), “inactive”.
On the same count and under the same terms, then `CCC1OC(=O)C(O)=C1C` (centres undefined), with “inactive”.
On the same count and under the same terms, with `CC1=NC(C)C(C)S1` (centres undefined) the entry was “inactive”; with `CCC1OC(C)=C(O)C1=O` (centres undefined), “inactive”.
As to `CCCCCCC=CCCC=O`, the “odorant receptor agonist call” value is “inactive”.
Turning to `CC1=C(O)C(=O)C(C)O1` (centres undefined), the “odorant receptor agonist call” value was “inactive”.

Another assay deals with T3, O13C9 Q6H.
T3 sequence (whole entry): T2 sequence (whole entry) with Q6H, L17H, G19V, H23L
To be noted: stereoisomer not certain. The procedure, abridged:
as §1
As for `CCCC(S)CCOC(C)=O` (centres undefined), the “odorant receptor agonist call” value is “inactive”.
The same measure, in the same setting: then `Cc1cnc(C)c(C)n1`, with “inactive”; and `CC1=C(O)C(=O)OC1C` (centres undefined), with “inactive”.
Consider `CCC1OC(=O)C(O)=C1C` (centres undefined), for which the “odorant receptor agonist call” value was “inactive”.
Same read-out and setting: with `CC1=NC(C)C(C)S1` (centres undefined) the entry was “inactive”; with `CCC1OC(C)=C(O)C1=O` (centres undefined), “inactive”.
Still for that read-out and setting: with `CCCCCCC=CCCC=O` the entry was “inactive”; with `CC1=C(O)C(=O)C(C)O1` (centres undefined), “inactive”.
